In ChEMBL document CHEMBL3608275, “Synthesis, nicotinic acetylcholine receptor binding, in vitro and in vivo pharmacology properties of 3'-(substituted pyridinyl)-deschloroepibatidine analogs” (Bioorg Med Chem, 2015):

Experiments:
Mus musculus [1] = assay: Antinociceptive activity in sc dosed mouse assessed as jumping or licking of paw behavior after 5 mins by hot-plate test
Mus musculus [2] = assay: Antinociceptive activity in intratracheally dosed mouse assessed as maximum latency after 5 mins by tail-flick assay; conditions: inhaled or nasal
Mus musculus [3] = assay: Antinociceptive activity in sc dosed mouse assessed as reduction of body rectal temperature; format: functional
[4] = molecular target: T1, Neuronal acetylcholine receptor; alpha4/beta2 (Rattus norvegicus) (UniProt P09483+P12390); assay: Agonist activity at rat alpha4beta2 nAChR expressed in Xenopus laevis oocytes assessed as mean current response at 100 uM by two-electrode voltage clamp electrophysiology assay relative to acetylcholine; format: cell-based
[5] = molecular target: Neuronal acetylcholine receptor subunit alpha-7 (Rattus norvegicus) (UniProt Q05941); assay: Agonist activity at rat alpha7 nAChR expressed in Xenopus laevis oocytes assessed as mean current response at 100 uM by two-electrode voltage clamp electrophysiology assay relative to acetylcholine; format: cell-based
Chain of Neuronal acetylcholine receptor subunit alpha-7 (Rattus norvegicus) (Q05941 whole entry): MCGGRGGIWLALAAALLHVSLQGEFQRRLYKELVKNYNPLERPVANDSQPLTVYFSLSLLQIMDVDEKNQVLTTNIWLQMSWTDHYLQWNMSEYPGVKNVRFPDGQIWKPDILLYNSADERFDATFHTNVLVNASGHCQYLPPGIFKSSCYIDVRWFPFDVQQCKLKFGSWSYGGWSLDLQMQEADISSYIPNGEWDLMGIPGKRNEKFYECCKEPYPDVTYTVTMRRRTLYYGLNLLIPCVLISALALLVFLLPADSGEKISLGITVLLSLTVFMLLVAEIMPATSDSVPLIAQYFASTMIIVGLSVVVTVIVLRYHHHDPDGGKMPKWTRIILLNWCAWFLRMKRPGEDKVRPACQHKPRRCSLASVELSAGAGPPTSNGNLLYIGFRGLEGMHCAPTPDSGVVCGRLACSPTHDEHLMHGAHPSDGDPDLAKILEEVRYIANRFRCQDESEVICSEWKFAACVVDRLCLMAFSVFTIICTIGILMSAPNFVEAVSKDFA

[6] = molecular target: T2, Neuronal acetylcholine receptor; alpha3/beta4 (Rattus norvegicus) (UniProt P04757+P12392); assay: Agonist activity at rat alpha3beta4 nAChR expressed in Xenopus laevis oocytes assessed as mean current response at 100 uM by two-electrode voltage clamp electrophysiology assay relative to acetylcholine; format: cell-based
Mus musculus [7] = assay: Antinociceptive activity in sc dosed mouse assessed as spontaneous locomotor activity measured for 10 mins; format: functional
[8] = molecular target: Neuronal acetylcholine receptor subunit alpha-7 (Rattus norvegicus) (UniProt Q05941); assay: Antagonist activity at rat alpha7 nAChR expressed in Xenopus laevis oocytes assessed as inhibition of acetylcholine-induced mean current response by measuring remaining current at 100 uM by two-electrode voltage clamp electrophysiology assay relative to control; values are per cent of control
[9] = molecular target: Neuronal acetylcholine receptor; alpha3/beta4 (Rattus norvegicus, UniProt P04757+P12392); assay: Antagonist activity at rat alpha3beta4 nAChR expressed in Xenopus laevis oocytes assessed as inhibition of acetylcholine-induced mean current response by two-electrode voltage clamp electrophysiology assay; format: cell-based
Chain of Neuronal acetylcholine receptor; alpha3/beta4 (P04757 whole entry): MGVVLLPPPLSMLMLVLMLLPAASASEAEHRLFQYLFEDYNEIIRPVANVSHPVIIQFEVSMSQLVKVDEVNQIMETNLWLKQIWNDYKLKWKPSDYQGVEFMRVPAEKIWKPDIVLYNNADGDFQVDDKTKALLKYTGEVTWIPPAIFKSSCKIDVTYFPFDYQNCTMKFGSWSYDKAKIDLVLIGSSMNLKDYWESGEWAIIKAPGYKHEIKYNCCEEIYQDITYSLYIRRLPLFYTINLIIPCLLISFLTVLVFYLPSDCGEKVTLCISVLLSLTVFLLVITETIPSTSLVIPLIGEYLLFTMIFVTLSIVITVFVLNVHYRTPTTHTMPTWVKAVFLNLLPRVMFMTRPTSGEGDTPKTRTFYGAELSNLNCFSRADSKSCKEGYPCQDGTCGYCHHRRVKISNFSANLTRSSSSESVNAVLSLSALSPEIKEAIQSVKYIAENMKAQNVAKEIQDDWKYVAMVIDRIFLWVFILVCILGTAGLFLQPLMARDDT
Chain of Neuronal acetylcholine receptor; alpha3/beta4 (P12392 whole entry): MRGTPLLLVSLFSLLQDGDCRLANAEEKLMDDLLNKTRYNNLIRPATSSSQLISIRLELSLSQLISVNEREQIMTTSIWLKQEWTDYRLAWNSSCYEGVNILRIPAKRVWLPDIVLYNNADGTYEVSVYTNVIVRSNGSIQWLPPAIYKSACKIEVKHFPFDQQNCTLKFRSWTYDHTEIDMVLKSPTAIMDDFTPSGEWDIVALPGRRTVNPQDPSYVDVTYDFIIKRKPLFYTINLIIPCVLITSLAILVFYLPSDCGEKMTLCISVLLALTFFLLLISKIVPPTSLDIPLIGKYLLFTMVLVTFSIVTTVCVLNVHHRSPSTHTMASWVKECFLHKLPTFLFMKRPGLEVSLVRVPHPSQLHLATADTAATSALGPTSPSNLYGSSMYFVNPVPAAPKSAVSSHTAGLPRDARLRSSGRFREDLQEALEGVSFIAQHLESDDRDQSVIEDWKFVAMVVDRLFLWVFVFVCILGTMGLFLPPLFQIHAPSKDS
Outline: (§1)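 Rat nAChRs in Xenopus oocytes under two-electrode voltage clamp. […] IC50 is taken from concentration-inhibition curves.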

[10] = molecular target: T3, Neuronal acetylcholine receptor; alpha4/beta2 (Rattus norvegicus, UniProt P09483+P12390); assay: Displacement of [3H]-epibatidine from alpha4beta2 nAChR in rat cerebral cortex homogenates after 4 hrs by liquid scintillation counting; format: tissue-based
T3 sequence (P09483 whole entry): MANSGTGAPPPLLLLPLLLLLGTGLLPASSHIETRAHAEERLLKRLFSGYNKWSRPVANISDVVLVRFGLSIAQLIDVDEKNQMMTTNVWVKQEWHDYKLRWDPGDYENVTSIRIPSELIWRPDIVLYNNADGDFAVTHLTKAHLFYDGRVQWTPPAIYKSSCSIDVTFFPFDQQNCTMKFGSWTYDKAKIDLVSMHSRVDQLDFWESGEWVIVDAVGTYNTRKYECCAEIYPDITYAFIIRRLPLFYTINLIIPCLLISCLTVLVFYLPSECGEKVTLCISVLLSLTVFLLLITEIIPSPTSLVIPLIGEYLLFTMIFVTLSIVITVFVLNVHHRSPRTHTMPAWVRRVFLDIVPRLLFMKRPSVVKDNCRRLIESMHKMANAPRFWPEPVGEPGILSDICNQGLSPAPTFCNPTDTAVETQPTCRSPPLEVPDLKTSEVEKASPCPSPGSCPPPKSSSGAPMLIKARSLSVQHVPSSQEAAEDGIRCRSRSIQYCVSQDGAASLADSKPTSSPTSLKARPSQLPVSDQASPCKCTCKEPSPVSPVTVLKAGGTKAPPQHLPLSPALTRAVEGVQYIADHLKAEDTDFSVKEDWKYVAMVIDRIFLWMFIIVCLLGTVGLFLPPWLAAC
T3 sequence (P12390 whole entry): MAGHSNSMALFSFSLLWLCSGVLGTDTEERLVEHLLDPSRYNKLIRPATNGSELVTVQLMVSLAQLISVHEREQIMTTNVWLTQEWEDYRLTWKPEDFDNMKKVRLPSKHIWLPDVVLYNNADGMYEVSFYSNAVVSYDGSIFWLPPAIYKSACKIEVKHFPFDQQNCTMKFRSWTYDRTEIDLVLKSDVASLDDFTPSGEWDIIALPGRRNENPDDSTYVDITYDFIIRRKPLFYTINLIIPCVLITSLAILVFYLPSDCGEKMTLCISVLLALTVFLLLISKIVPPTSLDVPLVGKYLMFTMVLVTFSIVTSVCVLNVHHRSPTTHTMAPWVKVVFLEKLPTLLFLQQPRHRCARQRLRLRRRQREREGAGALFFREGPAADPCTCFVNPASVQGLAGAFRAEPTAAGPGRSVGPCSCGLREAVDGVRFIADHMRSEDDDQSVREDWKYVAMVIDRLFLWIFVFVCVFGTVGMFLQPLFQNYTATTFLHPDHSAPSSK

Mus musculus [11] = assay: Antinociceptive activity in mouse assessed as maximum latency at 10 mg/kg, administered as intratracheally after 5 mins by tail-flick assay; format: functional
Mus musculus [12] = assay: Antinociceptive activity in mouse assessed as jumping or licking of paw behavior at 10 mg/kg, sc after 5 mins by hot-plate test; format: functional
[13] = molecular target: T3, Neuronal acetylcholine receptor; alpha4/beta2; assay: Antagonist activity at rat alpha4beta2 nAChR expressed in Xenopus laevis oocytes assessed as inhibition of acetylcholine-induced mean current response by two-electrode voltage clamp electrophysiology assay; format: cell-based; outline: as §1
[14] = molecular target: T2, Neuronal acetylcholine receptor; alpha3/beta4 (Rattus norvegicus); assay: Antagonist activity at rat alpha3beta4 nAChR expressed in Xenopus laevis oocytes assessed as inhibition of acetylcholine-induced mean current response by measuring remaining current at 100 uM by two-electrode voltage clamp electrophysiology assay relative to control; values are per cent of control
Mus musculus [15] = assay: Antinociceptive activity in mouse assessed as inhibition of nicotine-induced antinociception at 1000 ug/kg, sc after 5 mins by hot-plate test; format: functional
[16] = molecular target: Neuronal acetylcholine receptor subunit alpha-7 (Rattus norvegicus, UniProt Q05941); assay: Antagonist activity at rat alpha7 nAChR expressed in Xenopus laevis oocytes assessed as inhibition of acetylcholine-induced mean current response by two-electrode voltage clamp electrophysiology assay; format: cell-based; outline: as §1
Chain of Neuronal acetylcholine receptor subunit alpha-7 (Q05941 whole entry): as the sequence (Q05941 whole entry) above

[17] = molecular target: T1, Neuronal acetylcholine receptor; alpha4/beta2 (Rattus norvegicus); assay: Antagonist activity at rat alpha4beta2 nAChR expressed in Xenopus laevis oocytes assessed as inhibition of acetylcholine-induced mean current response by measuring remaining current at 100 uM by two-electrode voltage clamp electrophysiology assay relative to control; values are per cent of control
Mus musculus [18] = assay: Antinociceptive activity in intratracheally dosed mouse assessed as inhibition of nicotine-induced antinociception after 5 mins by tail-flick assay; format: functional
Mus musculus [19] = assay: Antinociceptive activity in mouse assessed as spontaneous locomotor activity at 10 mg/kg, sc measured for 10 mins; format: functional
Mus musculus [20] = assay: Antinociceptive activity in mouse assessed as reduction of body rectal temperature at 10 mg/kg, sc; format: functional; set-up: scale not given: the % may be the effect or the level left
Mus musculus [21] = assay: Antinociceptive activity in sc dosed mouse assessed as inhibition of nicotine-induced antinociception after 5 mins by hot-plate test; format: functional
Mus musculus [22] = assay: Antinociceptive activity in mouse assessed as inhibition of nicotine-induced antinociception at 10000 ug/kg, sc after 5 mins by hot-plate test; format: functional

Row | SMILES | ED50 (Mus musculus [3]) | Activity [4] | Activity [5] | Activity [6] | ED50 (Mus musculus [7]) | residual activity [8] | IC50 [9] | Ki [10] | Activity (Mus musculus [11]) | Activity (Mus musculus [12]) | IC50 [13] | residual activity [14] | inhibition in vivo at 1 mg/kg (Mus musculus [15]) | IC50 [16] | residual activity [17] | AD50 (Mus musculus [18]) | further results
1 | Clc1ccc([C@H]2C[C@H]3CC[C@H]2N3)cn1 | 0.004 mg/kg | 131% | 150% | 97% | 0.001 mg/kg | – | – | – | – | – | – | – | – | – | – | – | ED50 (Mus musculus [1]): 0.004 mg/kg; ED50 (Mus musculus [2]): 0.006 mg/kg
2 | Fc1ccc(-c2cncc([C@H]3C[C@H]4CC[C@H]3N4)c2)cn1 (racemic) | 2.78 mg/kg | 0% | 0% | 5.5% | 0.69 mg/kg | 36% | 33 µM | 0.13 nM | 10% | 10% | 1300 nM | 41% | 10% | 60 µM | 7.9% | 2 µg/kg | –
3 | c1cc(-c2cncc([C@H]3C[C@H]4CC[C@H]3N4)c2)ccn1 (racemic) | 5 mg/kg | 1% | 8.1% | 9.5% | 1.76 mg/kg | 69% | 23 µM | 0.22 nM | 7% | 4% | 7100 nM | 11% | 20% | 179 µM | 3.9% | 39 µg/kg | –
4 | Fc1cc(-c2cncc([C@H]3C[C@H]4CC[C@H]3N4)c2)ccn1 (racemic) | 5.2 mg/kg | 0% | 5.7% | 9.5% | 1.78 mg/kg | 90% | 23 µM | 0.18 nM | 13% | 34% | 2900 nM | 18% | 46% | 233 µM | 8.1% | 1.2 µg/kg | –
5 | Clc1cc(-c2cncc([C@H]3C[C@H]4CC[C@H]3N4)c2)ccn1 (racemic) | 6.2 mg/kg | 0% | 8.1% | 6.5% | 1.6 mg/kg | 47% | 20 µM | 0.29 nM | 10% | 30% | 11000 nM | 10% | 36% | 97 µM | 5.7% | 110 µg/kg | –
6 | Nc1cc(-c2cncc([C@H]3C[C@H]4CC[C@H]3N4)c2)ccn1 (racemic) | – | 0% | 12% | 1.2% | – | 44% | – | 0.38 nM | 1% | 5% | – | 4.2% | 32% | – | 5.2% | 1 µg/kg | Activity (Mus musculus [19]): 20%; Activity (Mus musculus [20]): 0%
7 | COc1cc(-c2cncc([C@H]3C[C@H]4CC[C@H]3N4)c2)ccn1 (racemic) | 10 mg/kg | 0% | 16% | 6.1% | – | 47% | 13 µM | 0.094 nM | 14% | 50% | 1200 nM | 7.2% | – | 114 µM | 4% | 0.3 µg/kg | AD50 (Mus musculus [21]): 900 µg/kg
8 | c1cncc(-c2cncc([C@H]3C[C@H]4CC[C@H]3N4)c2)c1 (racemic) | 7 mg/kg | 0% | 5.8% | 4.5% | 3 mg/kg | 59% | 22 µM | 0.81 nM | 3% | 14% | 6400 nM | 14% | – | 117 µM | 5.3% | 0.68 µg/kg | AD50 (Mus musculus [21]): 2000 µg/kg
9 | Clc1ccc(-c2cncc([C@H]3C[C@H]4CC[C@H]3N4)c2)cn1 (racemic) | 5.5 mg/kg | 0% | 4.8% | 3.1% | 0.56 mg/kg | 38% | 24 µM | 0.12 nM | 8% | 17% | 2700 nM | 12% | 10% | 66 µM | 4.8% | 0.5 µg/kg | –
10 | Nc1ccc(-c2cncc([C@H]3C[C@H]4CC[C@H]3N4)c2)cn1 (racemic) | – | 0% | 7% | 0% | – | 46% | – | 0.9 nM | 3% | 14% | – | 5.4% | – | – | 5.7% | 1.5 µg/kg | Activity (Mus musculus [19]): 20%; Activity (Mus musculus [20]): 0%; inhibition in vivo at 10 mg/kg (Mus musculus [22]): 50%
11 | COc1ccc(-c2cncc([C@H]3C[C@H]4CC[C@H]3N4)c2)cn1 (racemic) | 5.5 mg/kg | 0% | 1.2% | 2.4% | 0.56 mg/kg | 18% | 8.2 µM | 0.27 nM | 8% | 17% | 1800 nM | 8.4% | 10% | 30 µM | 4.5% | 0.5 µg/kg | –
12 | CN1CCC[C@H]1c1cccnc1 [NICOTINE] | 1 mg/kg | 40% | 43% | 37% | 0.5 mg/kg | – | – | – | – | – | – | – | – | – | – | – | ED50 (Mus musculus [1]): 0.65 mg/kg; ED50 (Mus musculus [2]): 1.3 mg/kg
13 | c1cnc2cc3c(cc2n1)[C@@H]1CNC[C@H]3C1 [VARENICLINE] | 2.8 mg/kg | 13% | 74% | 66% | 2.1 mg/kg | – | – | – | 11% | 10% | – | – | – | – | – | 0.2 µg/kg | AD50 (Mus musculus [21]): 470 µg/kg
